The values below come from ChEMBL document CHEMBL2169881, “Synthesis and biological activity of obatoclax derivatives as novel and potent SHP-1 agonists” (Eur J Med Chem, 2012).

What all share (type): functional, cell-based
Assay [1] is described as follows: Cytotoxicity against human PLC5 cells by MTT assay. In a few lines: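 MTT viability assay on PLC5 hepatocellular carcinoma cells maintained in DMEM with 10% FBS, penicillin, streptomycin and amphotericin B at 37 °C, 5% CO2. IC50 is the concentration giving 50% growth inhibition, interpolated from dose–response curves.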
Assay [2] has as its target Tyrosine-protein phosphatase non-receptor type 6 (Homo sapiens) (UniProt P29350). The assay can be described thus: Agonist activity at SHP1 in human PLC5 cells assessed as decrease in pSTAT3-mediated Mcl1 level at 10 uM after 12 hrs by Western blot analysis. Summed up: (§1)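 PLC5 cells (ATCC) grown in DMEM with 10% FBS, penicillin G, streptomycin and amphotericin B at 37 °C, 5% CO2. Cells treated at 10 μM for 12 h. Lysates immunoblotted for p-STAT3, STAT3, SHP-1, Mcl-1, survivin, cyclin D1, PARP, with actin as loading control.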
A general note: A western blot detects proteins with antibodies after separation by electrophoresis.

The target is the same in assay [3]. The assay can be described thus: Agonist activity at SHP1 in human PLC5 cells assessed as decrease in pSTAT3-mediated survivin level at 10 uM after 12 hrs by Western blot analysis. In a few lines: as §1
For assay [4] the target is unchanged. Kind of assay: Agonist activity at SHP1 in human PLC5 cells assessed as inhibition of IL6-induced STAT3 phosphorylation at 10 uM incubated for 24 hrs prior to IL6-induction measured after 30 mins by sandwich ELISA. In a few lines:
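PLC5 cells, cultured in DMEM/10% FBS with antibiotics at 37 °C, 5% CO2, were pretreated with compound at 10 μM for 24 h. IL-6 (10 ng/mL) stimulation followed for 30 min before STAT3 activity was read.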
On the technique in general: In an ELISA, binding on a coated surface is turned into a signal by an enzyme label.

The target is the same in assay [5]. The assay can be described thus: Agonist activity at SHP1 in human PLC5 cells assessed as increase in SHP1 level at 10 uM after 12 hrs by Western blot analysis. In a few lines:
as §1

Assay [6] shares this target. Kind of assay: Agonist activity at SHP1 in human PLC5 cells assessed as inhibition of STAT3 Y705 phosphorylation at 10 uM after 12 hrs by Western blot analysis. In a few lines:
as §1

Assay [7] shares this target. The assay can be described thus: Agonist activity at SHP1 in human PLC5 cells at 10 uM after 6 hrs by immunoprecipitation method.
Assay [8] has the same target. Kind of assay: Agonist activity at SHP1 in human PLC5 cells assessed as decrease in pSTAT3-mediated cyclinD1 level at 10 uM after 12 hrs by Western blot analysis. In a few lines: as §1

Active and inactive are the calls of the source. The rule behind the calls is not given here.

Sequence of Tyrosine-protein phosphatase non-receptor type 6 (Homo sapiens) (P29350 whole entry): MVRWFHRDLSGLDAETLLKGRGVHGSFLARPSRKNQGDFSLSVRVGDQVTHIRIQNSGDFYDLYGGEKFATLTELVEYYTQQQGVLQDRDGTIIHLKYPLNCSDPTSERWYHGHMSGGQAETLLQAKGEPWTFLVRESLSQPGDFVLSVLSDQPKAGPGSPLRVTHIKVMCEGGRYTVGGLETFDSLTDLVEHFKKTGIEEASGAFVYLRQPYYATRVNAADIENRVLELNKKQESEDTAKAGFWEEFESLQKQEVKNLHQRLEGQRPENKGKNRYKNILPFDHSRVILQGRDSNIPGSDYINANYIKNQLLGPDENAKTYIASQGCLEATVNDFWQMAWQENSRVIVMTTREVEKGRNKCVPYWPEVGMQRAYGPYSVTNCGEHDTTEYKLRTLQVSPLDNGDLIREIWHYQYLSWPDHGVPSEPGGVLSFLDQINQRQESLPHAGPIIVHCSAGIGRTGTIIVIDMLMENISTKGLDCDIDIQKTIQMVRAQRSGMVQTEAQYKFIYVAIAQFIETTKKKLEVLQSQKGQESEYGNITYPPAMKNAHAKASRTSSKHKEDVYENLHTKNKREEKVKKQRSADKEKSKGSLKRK

As to `COC1=CC(c2cccs2)=N/C1=C\c1[nH]c(C)cc1C`, in assay [1], the IC50 (as a rule, the concentration at which inhibition is half-maximal) is above 40 µM.
Consider `COc1cc(-c2cc3ccccc3n2C(=O)OC(C)(C)C)[nH]c1/C=C1\C(=O)Nc2ccccc21`, for which the half-inhibitory concentration (IC50) in assay [1] is above 40 µM.
Consider `COC1=CC(c2cc3ccccc3n2C(=O)OC(C)(C)C)=N/C1=C\c1[nH]c(C)cc1C`, for which the half-inhibitory concentration (IC50) in assay [1] is 28.4 µM.
For the compound `COC1=CC(c2cc3ccccc3[nH]2)=N/C1=C\c1[nH]c(C)cc1C` [OBATOCLAX], the IC50 in assay [1] stood at 12.1 µM.
Still for that read-out and setting: the figure for `COc1cc(-c2cc3ccccc3n2C(=O)OC(C)(C)C)[nH]c1/C=C1/SC(=O)NC1=O` is above 40 µM; for `COC1=CC(c2cc3ccccc3[nH]2)=N/C1=C\c1cccs1` it is above 40 µM.
As for `COC1=CC(c2cc3cc(Br)ccc3[nH]2)=N/C1=C\c1ccc[nH]1`, the outcome in assay [2], in assay [3], in assay [5], in assay [7] and in assay [8] was Active. For the same compound, the inhibition result in assay [4] and in assay [6] was “Active” in each case. The compound also gave a half-maximal inhibitory concentration (IC50) in assay [1] of 6.3 µM.
Compound `COc1cc(-c2cc3ccccc3[nH]2)[nH]c1/C=C1\C(=O)Nc2ccccc21` gave an IC50 in assay [1] of 35.4 µM.
In assay [1], `COC1=CC(c2cccs2)=N/C1=C\c1cccs1` came in with an IC50 of 25.9 µM.
`COC1=CC(c2cc3ccccc3n2C(=O)OC(C)(C)C)=N/C1=C\c1ccc[nH]1`: the IC50 in assay [1] is above 40 µM.
`COC1=CC(c2cc3ccccc3[nH]2)=N/C1=C\c1ccc(-c2cc3ccccc3[nH]2)[nH]1`: the result in assay [2], in assay [3], in assay [5], in assay [7] and in assay [8] was Active. The inhibition result in assay [4] and in assay [6] was “Active” each time. In assay [1], this compound returned an IC50 of 15.9 µM.
On to `COc1cc(-c2cc3ccccc3[nH]2)[nH]c1C1SCCCS1`, for which the concentration for half-maximal inhibition (IC50) in assay [1] was above 40 µM.
For the compound `COC1=CC(c2ccco2)=N/C1=C\c1ccc[nH]1`, the outcome in assay [2], in assay [3], in assay [5] and in assay [8] was inactive. The inhibition result in assay [6] was “inactive”. The compound also gave a concentration for half-maximal inhibition (IC50) in assay [1] above 40 µM.
As to `COC1=CC(c2cccs2)=N/C1=C\c1ccc[nH]1`, the 50% inhibitory concentration (IC50) in assay [1] was above 40 µM.
On the same count and under the same terms, the figure for `COc1cc(-c2cc3ccccc3[nH]2)[nH]c1/C=C1/SC(=O)NC1=O` is 27.5 µM.
In the case of `COC1=CC(c2cc3ccccc3[nH]2)=N/C1=C\c1ccc[nH]1`, the outcome in assay [2], in assay [3], in assay [5], in assay [7] and in assay [8] was Active. The inhibition result in assay [4] and in assay [6] was “Active” in each case. In assay [1], this compound returned an IC50 of 13.2 µM.
